From ChEMBL document CHEMBL4261512, “Discovery of novel trimethoxy-ring BRD4 bromodomain inhibitors: AlphaScreen assay, crystallography and cell-based assay” (Medchemcomm, 2017)
Values belong to the molecule of their own block, whether it stands above or below them.

How the values were obtained:
MV4-11 [1] = experiment: Induction of apoptosis in human MV4-11 cells assessed as late apoptotic cells after 72 hrs by annexin-V-FITC/propidium iodide staining-based flow cytometric method (reference value: 2.14%); type: functional
Outline: (§1)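 MV4-11 cells seeded at 3 × 10⁵ in 6-well plates, settled 30 min, then given compound or DMSO for 72 h. Resuspended in 1× binding buffer with Annexin V-FITC for 15 min at room temperature in the dark, then PI added 5 min before flow cytometry. Populations quantified with the instrument software.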

MV4-11 [2] = experiment: Cell cycle arrest in human MV4-11 cells assessed as accumulation at G1 phase after 24 hrs by propidium iodide staining-based flow cytometric method (reference value: 54.50%); type: functional
MV4-11 [3] = experiment: Induction of apoptosis in human MV4-11 cells assessed as viable cells after 72 hrs by annexin-V-FITC/propidium iodide staining-based flow cytometric method (reference value: 96.2%); type: functional; outline: as §1
MV4-11 [4] = experiment: Induction of apoptosis in human MV4-11 cells assessed as necrotic cells after 72 hrs by annexin-V-FITC/propidium iodide staining-based flow cytometric method (reference value: 0%); type: functional; outline: as §1
MV4-11 [5] = experiment: Cell cycle arrest in human MV4-11 cells assessed as accumulation at G2 phase after 24 hrs by propidium iodide staining-based flow cytometric method (reference value: 11.98%); type: functional
MV4-11 [6] = experiment: Cell cycle arrest in human MV4-11 cells assessed as accumulation at S phase after 24 hrs by propidium iodide staining-based flow cytometric method (reference value: 33.52%); type: functional
MV4-11 [7] = experiment: Induction of apoptosis in human MV4-11 cells assessed as early apoptotic cells after 72 hrs by annexin-V-FITC/propidium iodide staining-based flow cytometric method (reference value: 1.64%); type: functional; outline: as §1
[8] = target: T1, Bromodomain-containing protein 4 (Homo sapiens, UniProt O60885); experiment: Inhibition of SGRG-K(Ac)-GG-K(Ac)-GLGK(Ac)-GGA-K(Ac)-RHRKVGG-K(Biotin) binding to N-terminal 6xHis-tagged human BRD4 bromodomain 1 expressed in Escherichia coli BL21 (DE3) at 50 uM preincubated for 10 mins followed by peptide addition and measured after 10 mins by AlphaScreen assay relative to control
Outline: (§2)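 AlphaScreen peptide displacement. His-tagged BRD4 BD1 preincubated 10 min at room temperature with compound in buffer (0.1% Triton X-100, 1 mM DTT, 0.1% BSA). Then 25 nM biotinylated tetra-acetylated H4-type peptide added for 10 min, Ni-chelate acceptor beads for 30 min, and streptavidin donor beads for 30 min in subdued light. Alpha signal read; JQ-1 as control. IC50 from four-parameter log-logistic fit.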

[9] = target: T1, Bromodomain-containing protein 4; experiment: Inhibition of SGRG-K(Ac)-GG-K(Ac)-GLGK(Ac)-GGA-K(Ac)-RHRKVGG-K(Biotin) binding to N-terminal 6xHis-tagged human BRD4 bromodomain 1 expressed in Escherichia coli BL21 (DE3) preincubated for 10 mins followed by peptide addition and measured after 10 mins by AlphaScreen assay; outline: as §2
MV4-11 [10] = experiment: Induction of apoptosis in human MV4-11 cells assessed as early apoptotic cells at 50 uM after 72 hrs by annexin-V-FITC/propidium iodide staining-based flow cytometric method (reference value: 1.64%); type: functional; outline: as §1
MV4-11 [11] = experiment: Induction of apoptosis in human MV4-11 cells assessed as necrotic cells at 50 uM after 72 hrs by annexin-V-FITC/propidium iodide staining-based flow cytometric method (reference value: 0%); type: functional; outline: as §1
[12] = target: T1, Bromodomain-containing protein 4; experiment: Inhibition of BRD4 in human MV4-11 cells assessed as downregulation of c-Myc protein expression after 6 hrs by Western blot method; type: cell-based
Outline: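 MV4-11 cells seeded at 3 × 10⁵ in 6-well plates, settled 30 min, then given graded compound concentrations or DMSO for 6 h. Probed with rabbit anti-c-Myc mAb and HRP-labelled secondary.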

MV4-11 [13] = experiment: Induction of apoptosis in human MV4-11 cells assessed as late apoptotic cells at 50 uM after 72 hrs by annexin-V-FITC/propidium iodide staining-based flow cytometric method (reference value: 2.14%); type: functional; outline: as §1
MV4-11 [14] = experiment: Antiproliferative activity against human MV4-11 cells after 7 days by Alamar blue assay; type: functional, cell-based
Outline: (§3)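 MV4-11 cells in RPMI 1640 with 10% FBS and 1% Pen/Strep at 37 °C, 5% CO2. Seeded at 1 × 10⁵–3 × 10⁵, settled 30 min, then given graded compound concentrations or DMSO for three or seven days. Alamar Blue added for 3 h at 37 °C; fluorescence read at ex 544/em 590 nm. Viability normalized to control; IC50 fitted from the dose–response.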

MV4-11 [15] = experiment: Cell cycle arrest in human MV4-11 cells assessed as accumulation at S phase at 50 uM after 24 hrs by propidium iodide staining-based flow cytometric method (reference value: 33.52%); type: functional
[16] = target: T1, Bromodomain-containing protein 4; experiment: Inhibition of BRD4 in human MV4-11 cells assessed as downregulation of c-Myc gene expression after 6 hrs by qRT-PCR method; type: cell-based
Outline: (§4)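 MV4-11 cells given compound at varied concentrations (10 and 30 μM) for 6 h. Bcl-2, c-Myc and CDK6 transcripts quantified by real-time quantitative PCR relative to untreated control.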

[17] = target: T1, Bromodomain-containing protein 4; experiment: Binding affinity to N-terminal 6xHis-tagged human BRD4 bromodomain 1 expressed in Escherichia coli BL21 (DE3) assessed as change in melting temperature at 100 uM by SYPRO orange dye-based RT-PCR method (reference value: 0 degC)
MV4-11 [18] = experiment: Antiproliferative activity against human MV4-11 cells after 3 days by Alamar blue assay; type: functional, cell-based; outline: as §3
[19] = target: T1, Bromodomain-containing protein 4; experiment: Binding affinity to N-terminal 6xHis-tagged human BRD4 bromodomain 1 expressed in Escherichia coli BL21 (DE3) assessed as change in melting temperature by SYPRO orange dye-based RT-PCR method
[20] = target: T1, Bromodomain-containing protein 4; experiment: Binding affinity to N-terminal 6xHis-tagged human BRD4 bromodomain 1 expressed in Escherichia coli BL21 (DE3) assessed as change in melting temperature at 200 uM by SYPRO orange dye-based RT-PCR method (reference value: 0 degC)
MV4-11 [21] = experiment: Cell cycle arrest in human MV4-11 cells assessed as accumulation at G2 phase at 50 uM after 24 hrs by propidium iodide staining-based flow cytometric method (reference value: 11.98%); type: functional
MV4-11 [22] = experiment: Cell cycle arrest in human MV4-11 cells assessed as accumulation at G1 phase at 50 uM after 24 hrs by propidium iodide staining-based flow cytometric method (reference value: 54.50%); type: functional
[23] = target: T1, Bromodomain-containing protein 4; experiment: Inhibition of BRD4 in human MV4-11 cells assessed as downregulation of CDK6 gene expression after 6 hrs by qRT-PCR method; type: cell-based; outline: as §4
MV4-11 [24] = experiment: Induction of apoptosis in human MV4-11 cells assessed as viable cells at 50 uM after 72 hrs by annexin-V-FITC/propidium iodide staining-based flow cytometric method (reference value: 96.2%); type: functional; settings: MV4-11, 72 h, read-out: Activity; outline: as §1
[25] = target: T1, Bromodomain-containing protein 4; experiment: Inhibition of BRD4 in human MV4-11 cells assessed as downregulation of Bcl-2 gene expression after 6 hrs by qRT-PCR method; type: cell-based; outline: as §4

inhibition [8]: 96%
Structure (SMILES): COc1cc(C(=O)Nc2nc(C)cs2)cc(OC)c1OC

inhibition [8]: 94%
Structure (SMILES): CCC(CO)NC(=O)c1cc(OC)c(OC)c(OC)c1 (configuration not stated)

inhibition [8]: 90%
Structure (SMILES): COc1cc(C(=O)NC2CCCC2)cc(OC)c1OC

inhibition [8]: 90%
Structure (SMILES): COc1cc(C(=O)Nc2nnc(C)s2)cc(OC)c1OC

IC50 [9]: 2.1 µM
Structure (SMILES): COC(=O)C(CCSC)NC(=O)c1cc(OC)c(OC)c(OC)c1 (configuration not stated)

inhibition [8]: 90%
Structure (SMILES): CCc1nnc(NC(=O)c2cc(OC)c(OC)c(OC)c2)s1

IC50 [9]: 8.5 µM
Structure (SMILES): COC(=O)C(CC(C)C)NC(=O)c1cc(OC)c(OC)c(OC)c1 (configuration not stated)

Further lines, the molecule ahead of its results:

Structure (SMILES): COc1cc2c(cc1-c1c(C)noc1C)ncc1[nH]c(=O)n([C@H](C)c3ccccn3)c12
Activity (MV4-11 [1]): 33.1%
Activity (MV4-11 [2]): 90.86%
Activity (MV4-11 [3]): 47.8%
Activity (MV4-11 [4]): 0.718%
Activity (MV4-11 [5]): 2.78%
Activity (MV4-11 [6]): 6.36%
Activity (MV4-11 [7]): 18.4%

Structure (SMILES): COc1cc(C(=O)NCCCn2ccnc2)cc(OC)c1OC
inhibition [8]: 90%

Structure (SMILES): COc1cc(C(=O)NCCc2cccs2)cc(OC)c1OC
IC50 [9]: 6.4 µM

Structure (SMILES): COc1cc(C(=O)Nc2nccs2)cc(OC)c1OC
IC50 [9]: 4.3 µM

Structure (SMILES): COc1cc(C(=O)NCCOc2ccccc2)cc(OC)c1OC
IC50 [9]: 6.6 µM

Structure (SMILES): COc1cc(C(=O)Nc2ccnn2C2CCCC2)cc(OC)c1OC
Activity (MV4-11 [10]): 4.06%
Activity (MV4-11 [11]): 0.073%
IC50 [9]: 2.01 µM
inhibition [12]: Dose-dependent effect
Activity (MV4-11 [13]): 6.86%
Activity (MV4-11 [14]): Dose-dependent effect
Activity (MV4-11 [15]): 16.83%
inhibition [16]: Dose-dependent effect
ΔTm [17]: 1.9 °C
Activity (MV4-11 [18]): Dose-dependent effect
Activity [19]: Dose-dependent effect
ΔTm [20]: 3.31 °C
Activity (MV4-11 [21]): 16.83%
Activity (MV4-11 [22]): 79.1%
inhibition [23]: Dose-dependent effect
viability at 50 µM (MV4-11 [24]): 89%
inhibition [25]: Dose-dependent effect

Structure (SMILES): COCc1nnc(NC(=O)c2cc(OC)c(OC)c(OC)c2)s1
IC50 [9]: 11 µM

Structure (SMILES): COc1cc(C(=O)NCC2CCCO2)cc(OC)c1OC (configuration not stated)
inhibition [8]: 94%
